Laboratory results from PMC3078945 (Clinical cancer research : an official journal of the …, 2011).
Entries after “also recorded” stand apart in the source; their conditions may differ. Read-outs that look alike come from different tables or passages of the source.

How the values were obtained:
[1] = cited from earlier work
[2] = biological target: sphingosine kinase 1 (SphK); details: cited from earlier work
xenograft = details: cited from earlier work
mice = details: mouse, in vivo; cited from earlier work
[3] = Safingol plasma pharmacokinetics in the phase I trial; type: in vivo, human; details: for dose dependence of safingol PK parameters (Cmax, AUC): safingol 60–930 mg/m^2
In short: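 Safingol was an egg-phospholipid/dextrose/lactic acid emulsion diluted to 1 mg/ml in saline and infused IV over 60–120 min at 60–930 mg/m2. […] Assay was HPLC-MS/MS with non-compartmental analysis.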

[4] = test system: patients with advanced solid tumors; details: for AST/ALT G2 (number of patients) / Fatigue G4 (number of patients) / Hyponatremia G2 (number of patients) / Hyponatremia G3 (number of patients) / Hyponatremia G4 (number of patients) / Lymphopenia G2 (number of patients) / Lymphopenia G3 (number of patients) / Lymphopenia G4 (number of patients) / Nausea/vomiting G2 (number of patients) / Nausea/vomiting G3 (number of patients): cycle 1
patients = details: cited from earlier work
solid tumor cells = details: safingol alone; cited from earlier work
[5] = test system: sphingosine-1-phophate (S1P) levels; experiment: Pharmacodynamics: plasma S1P levels after safingol; type: in vivo, human; details: for effect on S1P in plasma: across dose cohorts
In short: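 Levels 1 h and 4 h after safingol were normalized to pre-treatment levels, with patients grouped by dose cohort. Values are cohort means with standard error.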

advanced solid tumors = experiment: Antitumor activity; type: in vivo, human
Protein Kinase C = details: PKC; cited from earlier work
[6] = cited from earlier work; remark: listed apart in the source
[7] = cohorts 8–10, safingol 750–930 mg/m^2
[8] = cohort 1 (safingol 60, cisplatin 75 mg/m^2), N=4
[9] = cohort 2 (safingol 120, cisplatin 75 mg/m^2), N=3
[10] = cohort 3 (safingol 240, cisplatin 75 mg/m^2), N=3
[11] = cohort 4 (safingol 240, cisplatin 60 mg/m^2), N=6
[12] = cohort 5 (safingol 360, cisplatin 60 mg/m^2), N=3
[13] = cohort 6 (safingol 480, cisplatin 60 mg/m^2), N=3
[14] = cohort 7 (safingol 600, cisplatin 60 mg/m^2), N=3
[15] = cohort 8 (safingol 750, cisplatin 60 mg/m^2), N=6
[16] = cohort 9 (safingol 930, cisplatin 60 mg/m^2), N=6
[17] = cohort 10 (safingol 840, cisplatin 60 mg/m^2), N=6
[18] = safingol + cisplatin, 6 patients
[19] = safingol + cisplatin, 37 patients evaluable

CCCCCCCCCCCCCCC[C@H](O)[C@@H](N)CO [Safingol, (2S,3S)-2-amino-1,3-octadecanediol]
effect on in vitro antitumor effect of doxorubicin, cisplatin and mitomycin C [1]: increases the in vitro antitumor effect
Ki ([2]; SphK): 5 µM
Ki ([2]; competitive inhibitor of SphK): ~5 µM
effect on antitumor activity of cisplatin in xenografts (xenograft): can increase the antitumor activity of cisplatin without increasing toxicity
hepatic toxicity in mice (mice): increases in ALT and histological changes consistent with hepatocyte autophagy
pharmacokinetic interaction of safingol with cisplatin (day 1 vs day 8) ([3]; cohorts 1–7, listed as S): no significant interaction
duration of safingol concentration over 20 µM [3, 7]: < 1 h
time safingol levels of at least 5 µM persist after treatment [3, 7]: at least 4 hours
AUC ([3]; human, plasma, intravenous, Mean day 1 safingol AUC, safingol 600 – 930 mg/m^2): 102 to 110 µM·h
Cmax ([3]; human, plasma, intravenous, Mean day 1 safingol Cmax, safingol 600 – 930 mg/m^2): 23900 to 26800 nM
increase in AUC per 100 mg/m^2 increase in safingol dose ([3]; on average): 10 µM·h
increase in Cmax per 100 mg/m^2 increase in safingol dose ([3]; on average): 3000 nM
dose dependence of safingol PK parameters (Cmax, AUC) [3]: increased in a linear and dose-proportional manner; also recorded: increased linearly with dose
dose dependence of safingol PK parameters (Cmax, AUC) ([3]; listed as S): linear throughout the dose range
upper limit of the 95% posterior interval of DLT rate ([4]; MTD cohort): 40%
DLT rate for the MTD cohort ([4]; cohort 10, 1/6): 17%
hemolysis ([4]; current study, careful monitoring): no hemolysis was observed in any patient
AST/ALT G2 (number of patients) [4, 8]: 0
Fatigue G4 (number of patients) [4, 8]: 0
Hyponatremia G2 (number of patients) [4, 8]: 0
Hyponatremia G3 (number of patients) [4, 8]: 1
Hyponatremia G4 (number of patients) [4, 8]: 0
Lymphopenia G2 (number of patients) [4, 8]: 0
Lymphopenia G3 (number of patients) [4, 8]: 1
Lymphopenia G4 (number of patients) [4, 8]: 0
Nausea/vomiting G2 (number of patients) [4, 8]: 0
Nausea/vomiting G3 (number of patients) [4, 8]: 0
AST/ALT G2 (number of patients) [4, 9]: 0
Fatigue G4 (number of patients) [4, 9]: 0
Hyponatremia G2 (number of patients) [4, 9]: 0
Hyponatremia G3 (number of patients) [4, 9]: 0
Hyponatremia G4 (number of patients) [4, 9]: 0
Lymphopenia G2 (number of patients) [4, 9]: 0
Lymphopenia G3 (number of patients) [4, 9]: 1
Lymphopenia G4 (number of patients) [4, 9]: 0
Nausea/vomiting G2 (number of patients) [4, 9]: 1
Nausea/vomiting G3 (number of patients) [4, 9]: 0
AST/ALT G2 (number of patients) [4, 10]: 0
Fatigue G4 (number of patients) [4, 10]: 0
Hyponatremia G2 (number of patients) [4, 10]: 0
Hyponatremia G3 (number of patients) [4, 10]: 1
Hyponatremia G4 (number of patients) [4, 10]: 0
Lymphopenia G2 (number of patients) [4, 10]: 0
Lymphopenia G3 (number of patients) [4, 10]: 0
Lymphopenia G4 (number of patients) [4, 10]: 0
Nausea/vomiting G2 (number of patients) [4, 10]: 3
Nausea/vomiting G3 (number of patients) [4, 10]: 0
AST/ALT G2 (number of patients) [4, 11]: 1
Fatigue G4 (number of patients) [4, 11]: 0
Hyponatremia G2 (number of patients) [4, 11]: 0
Hyponatremia G3 (number of patients) [4, 11]: 0
Hyponatremia G4 (number of patients) [4, 11]: 0
Lymphopenia G2 (number of patients) [4, 11]: 0
Lymphopenia G3 (number of patients) [4, 11]: 3
Lymphopenia G4 (number of patients) [4, 11]: 0
Nausea/vomiting G2 (number of patients) [4, 11]: 0
Nausea/vomiting G3 (number of patients) [4, 11]: 0
AST/ALT G2 (number of patients) [4, 12]: 1
Fatigue G4 (number of patients) [4, 12]: 0
Hyponatremia G2 (number of patients) [4, 12]: 0
Hyponatremia G3 (number of patients) [4, 12]: 0
Hyponatremia G4 (number of patients) [4, 12]: 0
Lymphopenia G2 (number of patients) [4, 12]: 0
Lymphopenia G3 (number of patients) [4, 12]: 1
Lymphopenia G4 (number of patients) [4, 12]: 0
Nausea/vomiting G2 (number of patients) [4, 12]: 0
Nausea/vomiting G3 (number of patients) [4, 12]: 0
AST/ALT G2 (number of patients) [4, 13]: 0
Fatigue G4 (number of patients) [4, 13]: 0
Hyponatremia G2 (number of patients) [4, 13]: 0
Hyponatremia G3 (number of patients) [4, 13]: 0
Hyponatremia G4 (number of patients) [4, 13]: 0
Lymphopenia G2 (number of patients) [4, 13]: 0
Lymphopenia G3 (number of patients) [4, 13]: 0
Lymphopenia G4 (number of patients) [4, 13]: 0
Nausea/vomiting G2 (number of patients) [4, 13]: 0
Nausea/vomiting G3 (number of patients) [4, 13]: 0
AST/ALT G2 (number of patients) [4, 14]: 0
Fatigue G4 (number of patients) [4, 14]: 0
Hyponatremia G2 (number of patients) [4, 14]: 0
Hyponatremia G3 (number of patients) [4, 14]: 0
Hyponatremia G4 (number of patients) [4, 14]: 0
Lymphopenia G2 (number of patients) [4, 14]: 0
Lymphopenia G3 (number of patients) [4, 14]: 0
Lymphopenia G4 (number of patients) [4, 14]: 0
Nausea/vomiting G2 (number of patients) [4, 14]: 0
Nausea/vomiting G3 (number of patients) [4, 14]: 0
AST/ALT G2 (number of patients) [4, 15]: 1
Fatigue G4 (number of patients) [4, 15]: 0
Hyponatremia G2 (number of patients) [4, 15]: 0
Hyponatremia G3 (number of patients) [4, 15]: 0
Hyponatremia G4 (number of patients) [4, 15]: 0
Lymphopenia G2 (number of patients) [4, 15]: 0
Lymphopenia G3 (number of patients) [4, 15]: 0
Lymphopenia G4 (number of patients) [4, 15]: 0
Nausea/vomiting G2 (number of patients) [4, 15]: 0
Nausea/vomiting G3 (number of patients) [4, 15]: 0
AST/ALT G2 (number of patients) [4, 16]: 1
Fatigue G4 (number of patients) [4, 16]: 0
Hyponatremia G2 (number of patients) [4, 16]: 0
Hyponatremia G3 (number of patients) [4, 16]: 1
Hyponatremia G4 (number of patients) [4, 16]: 0
Lymphopenia G2 (number of patients) [4, 16]: 0
Lymphopenia G3 (number of patients) [4, 16]: 2
Lymphopenia G4 (number of patients) [4, 16]: 0
Nausea/vomiting G2 (number of patients) [4, 16]: 0
Nausea/vomiting G3 (number of patients) [4, 16]: 0
AST/ALT G2 (number of patients) [4, 17]: 0
Fatigue G4 (number of patients) [4, 17]: 0
Hyponatremia G2 (number of patients) [4, 17]: 0
Hyponatremia G3 (number of patients) [4, 17]: 2
Hyponatremia G4 (number of patients) [4, 17]: 0
Lymphopenia G2 (number of patients) [4, 17]: 0
Lymphopenia G3 (number of patients) [4, 17]: 0
Lymphopenia G4 (number of patients) [4, 17]: 0
Nausea/vomiting G2 (number of patients) [4, 17]: 1
Nausea/vomiting G3 (number of patients) [4, 17]: 0
maximum administered dose ([4]; exceeded the MTD): 930 mg/m^2
DLT from safingol (principal DLT) ([4]; in combination with cisplatin): hepatic enzyme elevation
overall tolerability of the drug combination ([4]; in vivo): well tolerated with no major increase in toxicities over those of cisplatin alone
maximum tolerated dose (MTD) ([4]; safingol over 120 min with cisplatin 60 mg/m^2, every 3 weeks): 840 mg/m^2
recommended phase 2 dose ([4]; with cisplatin 60 mg/m^2, every 3 weeks): 840 mg/m^2
safingol-associated toxicity (patients; phase I study with doxorubicin): a single episode of grade 1 hemolysis
hepatic toxicity (patients; safingol doses not exceeding 120 mg/m^2 with doxorubicin): no hepatic toxicity was observed
dose-limiting toxicity (patients; safingol up to 120 mg/m^2 every three weeks with doxorubicin): no dose-limiting toxicity observed
cell death mechanism (solid tumor cells): induces cell death by autophagy
effect on S1P in plasma [5]: dose-dependent decreases; also recorded: significant decreases
effect on S1P in plasma ([5]; listed as S): dose-dependent reduction
time dependence of S1P levels ([5]; safingol 930 mg/m^2, p = 0.001): lower 4 hours post-treatment than at 1 hour post-treatment
decrease of S1P levels relative to pre-treatment ([5]; safingol doses of over 750 mg/m^2, p < 0.001): about half
duration of stable disease (advanced solid tumors; other patient with adrenal cortical cancer): 7.2 m
average duration of stable disease (advanced solid tumors; [18]): 3.3 m
range of duration of stable disease (advanced solid tumors; [18]): 1.8 – 7.2 m
average duration of stable disease (advanced solid tumors; safingol + cisplatin, 6 patients, listed as S): 3.3 months
best response (advanced solid tumors; [19]): stable disease
number of patients with stable disease (advanced solid tumors; [19]): 6
Ki (Protein Kinase C): 33 µM
pharmacokinetic interaction with doxorubicin ([6]; phase I study with doxorubicin): No significant pharmacokinetic interaction
Cmax ([6]; read-out: mean Cmax, safingol 60 mg/m^2, study of safingol and doxorubicin): 1300 nM
